Screening results from PubChem.
Rows were chosen to be rich in hits. Some 2.3% of all compounds tested hit in one or more screens of this group.
TRPC6 activator: activators of mouse TRPC6 channel; HEK293-TRPC6 membrane potential dye fluorescence; hits give high values; B-score at 10 µM; 310,000 compounds, 0.13% hits;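 active = B-score of the integrated fluorescence ratio above library mean plus 3 SD, and starting fluorescence ratio within library mean plus 5 SD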;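 note: higher score means more depolarization so channel activation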
Target sequence (Q61143 whole entry, looked up): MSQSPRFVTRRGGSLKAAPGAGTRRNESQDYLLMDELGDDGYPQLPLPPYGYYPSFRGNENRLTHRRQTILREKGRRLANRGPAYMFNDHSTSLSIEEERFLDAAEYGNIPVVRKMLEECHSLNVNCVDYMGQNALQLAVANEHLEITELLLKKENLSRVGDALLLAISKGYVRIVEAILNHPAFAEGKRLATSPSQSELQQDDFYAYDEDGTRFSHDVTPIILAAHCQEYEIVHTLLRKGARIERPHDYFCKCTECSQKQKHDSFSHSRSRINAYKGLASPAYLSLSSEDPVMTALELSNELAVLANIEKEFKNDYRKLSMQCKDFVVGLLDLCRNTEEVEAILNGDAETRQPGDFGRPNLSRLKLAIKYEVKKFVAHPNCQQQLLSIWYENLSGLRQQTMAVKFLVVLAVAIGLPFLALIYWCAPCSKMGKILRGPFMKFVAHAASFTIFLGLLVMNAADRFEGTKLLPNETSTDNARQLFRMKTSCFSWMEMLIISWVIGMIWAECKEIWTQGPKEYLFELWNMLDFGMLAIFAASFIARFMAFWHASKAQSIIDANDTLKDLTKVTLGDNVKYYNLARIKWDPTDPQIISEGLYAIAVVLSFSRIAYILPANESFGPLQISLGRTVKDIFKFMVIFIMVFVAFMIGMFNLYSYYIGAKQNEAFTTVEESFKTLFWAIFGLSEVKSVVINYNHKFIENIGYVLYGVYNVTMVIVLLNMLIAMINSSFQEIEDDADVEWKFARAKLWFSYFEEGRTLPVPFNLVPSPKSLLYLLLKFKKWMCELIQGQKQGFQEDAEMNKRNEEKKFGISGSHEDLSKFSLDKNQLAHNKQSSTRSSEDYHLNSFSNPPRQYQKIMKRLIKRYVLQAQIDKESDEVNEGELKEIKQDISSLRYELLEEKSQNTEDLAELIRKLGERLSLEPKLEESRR
TRPC4 block: blocks the mouse TRPC4 cation channel; HEK293 TRPC4beta/mu-opioid, DAMGO-evoked Fluo4 calcium flux; hits give low values; B-score at 10 µM; 300,000 compounds, 0.39% hits;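 active = B-score over 3 SD under the library average, no early fluorescence shift, positive overall ratio signal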
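Material: HEK293 cells with stable TRPC4beta plus mu-opioid receptor expression; probe or stimulus: DAMGO in two steps, submaximal then maximal; technique: Fluo4 calcium fluorescence by kinetic imaging, 5 s 1 Hz baseline; measure: integrated fluorescence ratio relative to baseline, converted to per-well B score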
TRPC4 act: opens the mouse TRPC4 cation channel. HEK293 TRPC4beta/mu-opioid, Fluo4 calcium fluorescence; hits give high values. 310,000 compounds, 0.49% hits. B-score at 10 µM. AID 2237. Q9QUQ5;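 active = B-score above 5 SD of library B-scores, and initial fluorescence ratio not above library mean plus 5 SD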;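 note: positive B-score marks a calcium rise read as TRPC4 activation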
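Assay system: HEK293 stable line with TRPC4beta plus mu-opioid receptor; schedule: 45 min room-temperature Fluo4 loading, 110 s read; technique: kinetic Fluo4 calcium fluorescence; evaluation: integrated baseline-normalised fluorescence ratio, converted to per-well B score; controls: buffer (low) and maximal DAMGO (high)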
TRPC6 inh: mouse TRPC6 channel inhibition; AID 2553; HEK293-TRPC6, membrane potential dye, ACh-evoked depolarization; hits give low values; 310,000 compounds, 1.1% hits; Q61143; B-score at 10 µM;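 active = B-score under library mean minus 3 SD, initial fluorescence not abnormally high, positive integrated signal ratio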;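 note: B-score derived from integrated fluorescence ratio over the kinetic read; more negative B-score means stronger inhibition of depolarization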
TRPC4 potent: allosteric potentiators of mouse TRPC4 channel | HEK293 TRPC4beta/mu-opioid, DAMGO EC20, Fluo-4 Ca2+ flux; hits give high values | B-score at 10 µM | 310,000 compounds, 0.42% hits | AID 2227 | Q9QUQ5;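 active = B-score of calcium response area above 5 SD of library B-scores, with initial fluorescence ratio within 5 SD of library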;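 note: B-score of integrated fluorescence ratio over time as area under calcium response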
CR mimetic SO: lowers age-related superoxide in aged yeast cells; S. cerevisiae aged cells, superoxide DHE fluorescence; hits give low values; superoxide response (% of plate mean), % at 10 µM; 330,000 compounds, 0.18% hits; AID 2690;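 active = superoxide response under a set limit, about three screen SD below normal, cut at about 65% in these data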;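 note: yeast aged for seven days with compound at 30 °C before DHE staining; 100% = average MFI of all compound-treated wells on the plate with controls excluded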
HEK293 MPD ctr: counter-screen for TRPC6 modulators: effect in parental HEK293 cells. shares compounds with TRPC6 inh. membrane potential dye fluorescence. membrane potential signal change, % at 10 µM. 2,400 compounds, 51% hits. AID 488924;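 active = membrane potential signal moves up or down beyond 5 SD from buffer-only wells, on both duplicate plates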
HEK293 MPD ctr 2: second check of TRPC6 modulator effects in parental HEK293 cells. 2,400 compounds, 14% hits. membrane potential dye fluorescence; after compound, maximal acetylcholine stimulation. inhibition, % at 10 µM. shares compounds with TRPC6 inh;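 active = membrane potential signal drops by more than 5 SD from the mean control signal, in both duplicate plates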;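 note: plate controls were acetylcholine ECmax control wells for no effect and buffer only wells for full effect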
TRPC4 ctr mod: selectivity of TRPC6 modulators against mouse TRPC4 | HEK293 TRPC4/mu-opioid, membrane potential fluorescence | AID 488927 | shares compounds with TRPC6 inh | 2,400 compounds, 69% hits | percent change from control (negative = decrease, positive = increase), % at 10 µM;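 active = membrane potential signal moved up or down beyond 5 SD of buffer control wells, in both duplicate plates, actives on both sides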;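 note: plate controls were assay buffer wells for no effect and DAMGO maximal-effect wells for full effect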
TRPC4 ctr inh 2: second selectivity test of TRPC6 modulators against mouse TRPC4. shares compounds with TRPC6 inh. HEK293 TRPC4/mu-opioid, membrane potential dye fluorescence; stimulated with maximal-effect DAMGO. inhibition, % at 10 µM. 2,400 compounds, 55% hits;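 active = drop in membrane potential signal beyond 5 SD of the control wells in both duplicate plates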;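 note: TRPC4 counter screen for TRPC6 hits run under conditions tuned for TRPC6 not TRPC4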
TRPC6 block conf: mouse TRPC6 inhibitor confirmation; shares compounds with TRPC6 inh; HEK293-TRPC6, membrane potential dye, ACh-evoked depolarization; inhibition, % at 10 µM; 3,300 compounds, 43% hits;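 active = fluorescence ratio falls more than 5 SD below the full-stimulation control mean, in both duplicate runs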;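 note: integrated fluorescence ratio of peak minus minimum over baseline after agonist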
TRPC6 act conf: confirmation of mouse TRPC6 activators; shares compounds with TRPC6 inh; HEK293-TRPC6 membrane potential dye fluorescence, FDSS; activation, % at 10 µM; 2,800 compounds, 11% hits; AID 488961;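 active = ratio signal rise beyond 5 SD above unstimulated control wells' mean, seen in both duplicate runs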;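 note: plate controls were buffer EC0 wells for no effect and acetylcholine ECmax response for full effect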
Numbers without * were called inactive; i = inactive; / = no result shown.

SMILES	TRPC6 activator	TRPC4 block	TRPC4 act	TRPC6 inh	TRPC4 potent	CR mimetic SO	HEK293 MPD ctr	HEK293 MPD ctr 2	TRPC4 ctr mod	TRPC4 ctr inh 2	TRPC6 block conf	TRPC6 act conf
CC(=O)Nc1sc(/C(C#N)=C/c2ccc(Cl)c(Cl)c2)nc1-c1ccc(C)cc1	13*	i	i	i	i	/	254%*	i	46%*	i	i	76%*
Cc1onc(-c2ccccc2)c1C(=O)NNC(=S)NC(=O)c1ccc(Cl)cc1Cl	i	i	375*	-5.8*	i	159	96%*	i	36%*	36%*	i	/
N=c1c2c(-c3ccccc3)c(-c3ccccc3)n(Cc3ccco3)c2ncn1CCCO	i	i	i	-5.1*	i	92	150%*	i	20%*	76%*	i	/
c1ccc2c(NCC3CCCO3)nc(N3CCCCC3)nc2c1 (stereo not given)	i	i	i	i	i	94	/	/	/	/	/	/
CCCCN1C=CC(=C2N=c3cccc([N+](=O)[O-])c3=N2)C=C1	i	i	i	-5.6*	i	82	-132%*	78%*	-20%*	49%*	58%*	i
CCN1CCN(CCc2nc3cc([N+](=O)[O-])ccc3n2C)CC1	i	i	i	i	i	95	/	/	/	/	/	/
CC(=O)Nc1sc(N/N=C/c2ccc(C)cc2)nc1-c1ccc(C)cc1	i	i	i	i	i	94	/	/	/	/	/	/
CCN(CC)CC(O)Cn1c(-c2cccc(Cl)c2)nc2cc(C)c(C)cc21 (stereo not given)	i	i	i	-6.5*	i	109	i	i	i	74%*	63%*	i
COc1ccc2c(c1)c(C(=O)CN1CCN(c3ccccc3)CC1)c(C)n2C	i	i	i	i	i	91	/	/	/	/	/	/
CCOc1nc2c(c(-c3cccs3)c1C#N)Cc1ccccc1-2	i	i	i	i	i	99	/	/	/	/	/	/
Cc1ccc(OCCCCN2CCC(C)CC2)c(Br)c1	i	i	i	i	i	81	/	/	/	/	/	/
CCOC(=O)C1(Cc2cccc(OC)c2)CCN(CCO)CC1	i	i	i	i	i	105	/	/	/	/	/	/
